Our source for the IC50, Ki and Ratio Ki values is ChEMBL document CHEMBL4304784, “Discovery of new potent dual sigma receptor/GluN2b ligands with antioxidant property as neuroprotective agents” (Eur J Med Chem, 2019).

In brackets after ≈: the same amount, converted by molar mass.

The nature of assay [1]: Antioxidant activity assessed as H2O2 radical scavenging activity. The assay is classed as functional. The method in brief: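 Compounds at 0.05, 0.1, 0.2 and 0.4 mg/mL in phosphate buffer pH 7.4. 0.353 mL of 4 mM H2O2 in phosphate buffer added to 2.0 mL of each solution, absorbance read at 239 nm. Percent inhibition calculated from absorbances relative to control. Triplicate, mean ± SEM.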

A short description of assay [2]: Antioxidant activity assessed as ABTS radical scavenging activity incubated for 40 mins. The assay is classed as functional. In outline: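 Test compound at 0.05, 0.1, 0.2 and 0.4 mg/mL (200 µL) added to 1.8 mL ethanolic ABTS 7mM. Incubated 40 min at room temperature, absorbance read at 735 nm against ABTS solution. Percent inhibition computed from absorbances and used to derive IC50. Triplicate, mean ± SEM; ascorbic acid as reference.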

Assay [3] has as its target T1, Sigma intracellular receptor 2 (Rattus norvegicus, UniProt Q5U3Y7).
T1 sequence (Q5U3Y7 whole entry): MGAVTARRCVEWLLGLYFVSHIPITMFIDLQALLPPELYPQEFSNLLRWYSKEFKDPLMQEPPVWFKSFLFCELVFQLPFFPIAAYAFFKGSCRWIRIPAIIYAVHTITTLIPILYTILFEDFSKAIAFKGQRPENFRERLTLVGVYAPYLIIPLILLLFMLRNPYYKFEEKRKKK
Nature of the assay: Displacement of [3H]-di-o-tolylguanidine from sigma2 receptor in rat liver membranes in the presence of sigma1 receptor ligand (+)-pentazocine incubated for 120 mins by scintillation counting method. Format: cell membranes. The method in brief:
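Rat liver membranes (about 100 µg protein) with 3 nM [3H]di-o-tolylguanidine in 50 mM TRIS pH 8.0 containing 500 nM (+)-pentazocine, at rt. Non-specific binding defined with 10 µM unlabeled DTG. Concentrations 10^-5 to 10^-10 M, in duplicate. 120 min, filtration, scintillation counting. Three independent experiments, mean ± SEM.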
(In a radioligand displacement assay an active substance lowers the binding of a labelled ligand.)

The target in assay [4] is Sigma non-opioid intracellular receptor 1 (Cavia porcellus, UniProt Q60492). As to the kind of experiment: Displacement of [3H]-(+)-pentazocine from sigma1 receptor in guinea pig brain cortex membranes incubated for 120 mins by solid scintillation counting method. Format: cell membranes. In outline: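 Guinea pig brain cortex membranes (about 100 µg protein) with 2 nM [3H]-(+)-pentazocine in 50 mM TRIS pH 7.4 at 37 °C. Non-specific binding defined with 10 µM unlabeled (+)-pentazocine. Six concentrations, 10^-5 to 10^-10 M, in duplicate. 120 min with shaking, filtration, solid scintillator counting.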

Assay [5] is described as follows: Selectivity ratio of Ki for sigma2 receptor in rat liver membranes to Ki for GluN1a/GluN2B (unknown origin) expressed in mouse L(tk-) cell membranes. The assay is classed as cell-based.
The nature of assay [6]: Selectivity ratio of Ki for sigma1 receptor in guinea pig brain membranes to Ki for sigma2 receptor in rat liver membranes. Format: cell membranes.
For assay [7], the target named is Glutamate NMDA receptor; GRIN1/GRIN2B (Homo sapiens, UniProt Q05586+Q13224). Nature of the assay: Displacement of [3H]ifenprodil from GluN1a/GluN2B (unknown origin) expressed in mouse L(tk-) cell membranes after 120 mins by solid scintillation counting method. In outline: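 Membranes (about 20 μg protein) from mouse L(tk-) cells stably carrying GluN1a/GluN2B, induced with 4 μM dexamethasone and 4 μM ketamine for 24 h. Incubated with 5 nM [3H]ifenprodil in 5 mM TRIS/1 mM EDTA pH 7.5 at 37 °C, 120 min. Non-specific binding defined with 10 μM ifenprodil.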
Chain of Glutamate NMDA receptor; GRIN1/GRIN2B (Q13224 whole entry, other chains not shown): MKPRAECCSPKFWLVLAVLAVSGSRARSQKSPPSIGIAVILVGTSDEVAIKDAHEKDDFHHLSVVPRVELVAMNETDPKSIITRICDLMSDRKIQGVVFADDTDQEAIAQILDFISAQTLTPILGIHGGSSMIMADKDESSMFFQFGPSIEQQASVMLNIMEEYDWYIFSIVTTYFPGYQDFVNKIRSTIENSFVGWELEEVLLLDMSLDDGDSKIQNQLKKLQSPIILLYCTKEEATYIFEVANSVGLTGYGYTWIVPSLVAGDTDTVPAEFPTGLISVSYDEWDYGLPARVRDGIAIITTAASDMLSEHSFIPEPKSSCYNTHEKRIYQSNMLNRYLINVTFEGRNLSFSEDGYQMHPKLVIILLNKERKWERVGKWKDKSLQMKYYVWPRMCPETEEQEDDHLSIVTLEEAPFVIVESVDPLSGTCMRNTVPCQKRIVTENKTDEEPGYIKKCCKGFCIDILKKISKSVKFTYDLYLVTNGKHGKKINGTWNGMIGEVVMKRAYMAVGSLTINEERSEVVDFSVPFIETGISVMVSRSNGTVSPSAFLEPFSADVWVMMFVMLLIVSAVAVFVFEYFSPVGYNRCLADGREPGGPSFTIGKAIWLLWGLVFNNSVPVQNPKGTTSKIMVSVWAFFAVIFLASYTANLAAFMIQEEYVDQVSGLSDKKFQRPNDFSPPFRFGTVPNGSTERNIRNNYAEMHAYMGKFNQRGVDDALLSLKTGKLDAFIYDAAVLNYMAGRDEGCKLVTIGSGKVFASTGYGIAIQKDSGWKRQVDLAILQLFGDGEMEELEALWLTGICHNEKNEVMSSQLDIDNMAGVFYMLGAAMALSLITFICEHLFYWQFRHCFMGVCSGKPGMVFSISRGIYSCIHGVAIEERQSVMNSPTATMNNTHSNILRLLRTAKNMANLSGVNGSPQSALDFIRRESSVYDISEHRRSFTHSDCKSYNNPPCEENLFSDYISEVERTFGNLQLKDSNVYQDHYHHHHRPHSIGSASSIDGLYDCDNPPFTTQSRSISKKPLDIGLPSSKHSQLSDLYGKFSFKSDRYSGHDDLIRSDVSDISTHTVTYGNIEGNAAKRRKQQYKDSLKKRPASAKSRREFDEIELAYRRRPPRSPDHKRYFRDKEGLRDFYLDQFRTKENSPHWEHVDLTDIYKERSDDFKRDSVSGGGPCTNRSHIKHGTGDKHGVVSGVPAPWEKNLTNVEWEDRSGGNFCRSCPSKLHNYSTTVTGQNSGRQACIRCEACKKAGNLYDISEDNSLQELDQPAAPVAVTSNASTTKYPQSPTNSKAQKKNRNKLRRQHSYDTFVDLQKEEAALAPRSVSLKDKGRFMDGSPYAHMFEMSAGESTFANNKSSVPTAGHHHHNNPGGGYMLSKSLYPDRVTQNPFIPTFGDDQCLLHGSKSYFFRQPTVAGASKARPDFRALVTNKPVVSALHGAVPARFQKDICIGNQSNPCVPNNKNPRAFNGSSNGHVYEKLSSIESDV

Chain of Sigma non-opioid intracellular receptor 1 (Q60492 whole entry): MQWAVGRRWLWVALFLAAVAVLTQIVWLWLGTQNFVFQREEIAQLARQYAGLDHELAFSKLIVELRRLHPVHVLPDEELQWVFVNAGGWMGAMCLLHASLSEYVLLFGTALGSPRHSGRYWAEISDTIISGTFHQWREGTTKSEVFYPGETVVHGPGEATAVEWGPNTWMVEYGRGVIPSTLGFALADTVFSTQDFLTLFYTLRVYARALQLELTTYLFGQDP

The term IC50 denotes the concentration that inhibits the measured activity by half. Take `O=C1O[C@H]([C@@H](O)CO)C(O)=C1O` [ASCORBIC ACID]: the results for the half-inhibitory concentration (IC50) in assay [1] and in assay [2] were 17.11 µg/mL (≈ 97.1 µM) and 13.85 µg/mL (≈ 78.6 µM), respectively.
The Ki is the dissociation constant of the complex between target and ligand, obtained from inhibition or displacement. On to `O=C1CCc2ccccc2N1CCCCN1CCc2ccc([N+](=O)[O-])cc2C1`, for which the Ki is 80 nM in assay [3], 179 nM in assay [4] and 58 nM in assay [7]. Moreover, the Ratio Ki in assay [5] is 1.4; in assay [6], 2.2.
Turning to `O=C1CCc2ccccc2N1CCCCN1CCN(c2ccccn2)CC1`, the inhibition constant (Ki) in assay [3] is 73 nM; in assay [4], 120 nM; in assay [7], 78 nM. Also, the Ratio Ki in assay [5] was found to be 0.9; in assay [6], 1.6.
For `O=c1oc(-c2ccccc2)nn1CCCCN1CCN(c2ccccn2)CC1`, the Ki was found to be 2800 nM in assay [3], 944 nM in assay [4] and 226 nM in assay [7]. Further, the Ratio Ki in assay [5] came to 12.4; in assay [6], 0.33.
Regarding `O=c1oc(-c2ccccc2)nn1CCCCN1CCc2ccc([N+](=O)[O-])cc2C1`, the figures for the Ki in assay [3], in assay [4] and in assay [7] were 383 nM, 829 nM and 412 nM, respectively. Also, the Ratio Ki in assay [5] stood at 0.9; in assay [6] it was 2.2.
As to `Cc1c(C)c2c(c(C)c1O)CCC(C)(C(=O)O)O2` (centres undefined) [TROLOX], the IC50 in assay [1] worked out at 25.88 µg/mL (≈ 103 µM); in assay [2], 22.15 µg/mL (≈ 88.5 µM).
As for `O=c1oc(-c2ccccc2)nn1CCCCN1CCN(c2ccc(F)cc2)CC1`, the inhibitory constant (Ki) in assay [3] was found to be 686 nM; in assay [4], 383 nM; in assay [7], 68 nM. Also, the Ratio Ki in assay [5] is 10; in assay [6] it was 0.57.
